Sampled rows, rich in hits. Any-hit rate of the full collection: about 3.5%.
RGS4 inh: human RGS4 inhibition; HEK293 M3R/RGS4 inducible, Fluo-4 calcium flux; stronger effect = higher value; triggered by carbachol at its EC20; B-score at 10 µM; 0.45% of 310,000 active;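 active means B-score, a plate-corrected calcium signal, over three deviations above library mean, with baseline fluorescence within five deviations of library mean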;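 further: RGS4 expression induced by doxycycline in cells with stable M3 receptor; B-score is computed from the integrated fluorescence ratio over baseline after carbachol; higher B-score means a larger calcium signal and so more RGS4 inhibition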
Target sequence (P49798 whole entry, looked up): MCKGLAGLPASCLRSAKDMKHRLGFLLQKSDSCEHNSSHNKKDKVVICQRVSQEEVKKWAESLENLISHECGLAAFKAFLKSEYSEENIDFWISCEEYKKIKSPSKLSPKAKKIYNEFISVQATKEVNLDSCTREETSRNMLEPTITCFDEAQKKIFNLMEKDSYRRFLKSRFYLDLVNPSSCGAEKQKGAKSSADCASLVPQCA
MrgX1 PAM: allosterically activates human MrgX1 receptor signaling; MrgX1-HEK293, Fluo-4 calcium flux, FDSS; stronger effect = higher value; B-score at 10 µM; 0.63% of 310,000 active; AID 588675;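 active means plate-corrected calcium response at least 3 library SD above typical, normal starting fluorescence, not activating the receptor alone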;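 further: compound read alongside a low EC10 to EC30 dose of BAM8-22 agonist; peak minus trough fluorescence over baseline measured at the second addition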
Target sequence (Q96LB2 whole entry, looked up): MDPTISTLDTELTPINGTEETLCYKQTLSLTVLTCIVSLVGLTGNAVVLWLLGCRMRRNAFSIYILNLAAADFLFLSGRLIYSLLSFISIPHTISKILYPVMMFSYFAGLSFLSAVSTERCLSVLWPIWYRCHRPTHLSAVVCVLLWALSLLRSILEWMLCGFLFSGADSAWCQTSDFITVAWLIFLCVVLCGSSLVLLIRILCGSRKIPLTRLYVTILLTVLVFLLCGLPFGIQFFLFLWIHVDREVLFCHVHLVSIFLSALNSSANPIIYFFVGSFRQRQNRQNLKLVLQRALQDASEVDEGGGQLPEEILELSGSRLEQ
RGS4 act: RGS4 potentiation or activation; HEK293 M3R/inducible RGS4, carbachol calcium flux Fluo4; stronger effect = lower value; B-score at 10 µM; 0.92% of 310,000 active; AID 463111;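 active means B-score of the integrated calcium signal more than 4 SD below the library mean, with starting fluorescence not abnormally high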;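 further: negative B-score means reduced calcium response which marks RGS4 activation or potentiation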
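test system = M3R-expressing HEK293 line, RGS4 induced by doxycycline | probe or stimulus = carbachol at ECmax as muscarinic agonist stimulus | timing = dye loading 30 min 37 °C, buffer rest 30 min RT | signal = calcium dye Fluo4 fluorescence | evaluation = B score from integrated fluorescence ratio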
MrgX1 ag: activates human MrgX1 receptor signaling; MrgX1-HEK293 cells, Fluo-4 calcium fluorescence, agonist mode; stronger effect = higher value; B-score at 10 µM; Q96LB2; 0.44% of 310,000 active;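 active means calcium response B-score plate-corrected fluorescence ratio at least 3 library SD, with starting fluorescence B-score inside 5 SD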
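Material: HEK293 cells stably expressing human MrgX1 receptor | Quantity: 15,000 cells per well | Times: Cells plated overnight, dye loaded 0.5 h 37 °C, 0.5 h room temperature | Measured by: Kinetic Fluo-4 NW fluorescence of intracellular calcium | Control set: Positive and negative controls per plate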
MrgX1 antag: blocks BAM8-22 activation of human MrgX1 receptor; B-score at 10 µM; 1.3% of 310,000 active; Q96LB2; MRGX1-HEK293 calcium flux, Fluo-4, BAM8-22 antagonism; stronger effect = lower value;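 active means calcium-response B-score plate-corrected more than 3 library SD below zero, starting fluorescence within 5 deviations, no agonist response on first addition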;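 further: peak minus trough fluorescence over baseline after final BAM8-22 challenge near maximal dose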
MrgX1 antag conf: reconfirmed antagonist of human MrgX1 receptor signaling; 19% of 2,300 active; shares compounds with MrgX1 antag; remaining BAM8-22 calcium response % of control (stronger effect = lower value), % at 10 µM; MrgX1-HEK293, BAM8-22 calcium flux, Fluo-4; stronger effect = lower value;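 active means remaining agonist calcium response no higher than 100% minus 3 SD of agonist-only control wells, with starting fluorescence near control levels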;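 further: agonist BAM8-22 given at a near maximal EC90 to ECmax level; peak minus minimum fluorescence divided by baseline after agonist addition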
HEK293 Ca flux: MrgX1 antagonist counter-screen hit in parental HEK293 cells | shares compounds with MrgX1 antag | Fluo-4 calcium fluorescence, FDSS | fluorescence ratio F(max-min)/F0 at 10 µM | 2% of 4,000 active | AID 624111;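 active means duplicate-averaged calcium fluorescence ratio at least three times the standard deviation of buffer wells, a nonspecific response in parental cells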
HEK293 Ca counter: counter-screen for MrgX1 allosteric activators: effect in parental HEK293 cells. shares compounds with MrgX1 antag. parental HEK293 calcium flux, Fluo-4 fluorescence ratio; stronger effect = higher value. fluorescence ratio F(max-min)/F0 at 10 µM. 0.4% of 4,000 active;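 active means calcium fluorescence ratio, averaged over duplicates, at least 3 SD of the buffer-well ratio, meaning a nonspecific response in receptor-free cells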;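 further: untransfected parental HEK293 lacking MrgX1 used as counterscreen for MrgX1 allosteric activators; fluorescence change taken during the second addition on a kinetic imager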
HEK293 Ca cntr2: counter-screen for MrgX1 activators: effect in parental HEK293 cells; fluorescence ratio F(max-min)/F0 at 10 µM; shares compounds with MrgX1 antag; 8.7% of 4,000 active; Fluo-4 calcium fluorescence (FDSS); stronger effect = higher value;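 active means calcium fluorescence ratio at least three times the spread of buffer wells, meaning a non-specific response in parental cells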
* hit, by the source's call; i = inactive; nt = no result shown.

SMILES	RGS4 inh	MrgX1 PAM	RGS4 act	MrgX1 ag	MrgX1 antag	MrgX1 antag conf	HEK293 Ca flux	HEK293 Ca counter	HEK293 Ca cntr2
COc1ccc(-c2c(C#N)c(N)nc3c2c(=O)n(C)c(=O)n3C)cc1Cl	i	i	i	i	-8.26*	i	i	i	i
O=C(c1ccc(Cl)c(S(=O)(=O)N2CCOCC2)c1)N1CCN(c2ccccc2)CC1	i	i	i	i	-4.55*	i	i	i	i
OC(CNCc1ccc(F)cc1)(c1ccc(F)cc1)c1ccc(F)cc1	i	i	i	i	i	nt	nt	nt	nt
Cc1ccc(C)c(C2C(C#N)=C(N)Oc3cc(C)oc(=O)c32)c1 (stereo not given)	i	i	i	i	i	nt	nt	nt	nt
CC(C)N(Cc1ccccc1)C(=O)CN1C(=O)NC(Cc2ccccc2)(c2ccccc2)C1=O (stereo not given)	i	i	i	i	i	nt	nt	nt	nt
C=C(C)CSc1nc2c(c(=O)[nH]c(=O)n2C)n1Cc1ccccc1	i	i	i	i	-4.82*	82.9%*	i	i	i
Cn1c(=O)c(=O)n(C)c2cc(S(=O)(=O)Nc3ccc4c(c3)OCCO4)ccc21	i	i	i	i	-5.86*	i	i	i	i
O=C(CCC(=O)c1cccs1)NCc1cccc(Cl)c1	i	i	i	i	i	nt	nt	nt	nt
CC(CCc1ccccc1)NC(=O)CCC1CCCC1 (stereo not given)	i	i	i	i	i	nt	nt	nt	nt
CCOC(=O)C1CN(S(=O)(=O)c2ccc(C)cc2)c2cc(S(=O)(=O)CC)ccc2O1 (stereo not given)	i	i	i	i	-4.83*	i	i	i	i
CC(=O)C1=C(C)OC(N)=C(C#N)C1c1cc([N+](=O)[O-])ccc1Cl (stereo not given)	i	i	i	i	i	nt	nt	nt	nt
Cc1ccn2c(CNCCn3cccn3)c(C(=O)N3CCCCCC3)nc2c1	i	i	i	i	-7.47*	i	i	i	i
O=C(NCC1CC1(Cl)Cl)Nc1ccc(Cl)c(Cl)c1 (stereo not given)	i	i	i	i	-5.51*	i	i	i	i
CCC(=O)Nc1ccc(Br)cn1	i	i	i	i	-5.36*	i	i	i	i
S=C(NCCc1c[nH]c2ccccc12)NC1CCCC1	i	i	i	i	-4.95*	i	i	i	i
CC(=O)Nc1cccc(NC(=O)c2cc(-c3cccnc3)nc3ccc(Br)cc23)c1	i	i	i	i	i	nt	nt	nt	nt
O=C(COC(=O)c1cc(Br)ccc1O)NC1CCCCCC1	i	i	i	i	i	nt	nt	nt	nt
CC(C)N(Cc1ccccc1)C(=O)C1CCN(c2ncnc3c2nc2n3CCCCC2)CC1	i	i	i	i	-4.76*	i	i	i	56.8*
CC(=O)c1sc(NC(=O)c2ccccc2)nc1-c1ccccc1	i	i	i	i	i	nt	nt	nt	nt
NC(=O)c1ccccc1NC(=O)CCN1C(=O)c2ccccc2C1=O	i	i	i	i	-6.9*	85.2%*	i	i	i
CC(=O)N1N=C(c2ccc(C)o2)CC1c1cccc(F)c1 (stereo not given)	i	i	i	i	i	nt	nt	nt	nt
CCOC(=O)NC(c1ccc(C(C)C)cc1)C(Cl)(Cl)Cl (stereo not given)	i	i	i	i	i	nt	nt	nt	nt
CC1=NN(c2ccccc2)C(=O)C1N=Nc1cccc(O)c1 (stereo not given)	i	i	i	i	i	nt	nt	nt	nt
Cc1cc(C)c2oc(C(=O)Nc3nnc(C(C)C)s3)cc(=O)c2c1	i	i	i	i	i	nt	nt	nt	nt
O=C(NCc1ccccc1F)C1CCCN1S(=O)(=O)c1ccc(F)cc1 (stereo not given)	i	i	i	i	i	nt	nt	nt	nt
SMILES	RGS4 inh	MrgX1 PAM	RGS4 act	MrgX1 ag	MrgX1 antag	MrgX1 antag conf	HEK293 Ca flux	HEK293 Ca counter	HEK293 Ca cntr2
CCOC(=O)c1cnc2nc(C(F)(F)F)[nH]n2c1=O	i	i	i	i	-5.52*	i	i	i	i
Fc1ccc(C(c2nnnn2Cc2cccs2)N2CCN(C3CCCC3)CC2)cc1 (stereo not given)	i	i	i	i	-7.06*	i	i	i	i
Oc1cc(O)cc(-c2cc3ccc(O)cc3o2)c1	i	i	i	i	-5.97*	i	i	i	i
CCOC(=O)C1(Cc2ccccc2)CCN(Cc2cnn(-c3ccccc3)c2)CC1	i	i	i	i	-6.02*	73.0%*	i	i	i
Cc1ccc2[nH]c3c(N4CCN(Cc5ccccc5)CC4)ncnc3c2c1	i	i	i	i	-6.16*	64.6%*	i	i	i
Cc1cc2oc(=O)cc(CN3CCCCC3)c2cc1O	i	i	i	i	i	nt	nt	nt	nt
CC(C)(C)NS(=O)(=O)c1ccc(NC(=O)CS(=O)(=O)Cc2ccccc2)cc1	i	i	i	i	i	nt	nt	nt	nt
O=C(NC1=NCCS1)c1cccc(S(=O)(=O)N2CCc3ccccc32)c1	i	i	i	i	-4.94*	i	i	i	i
Cc1cc(-c2ccccc2)nc(SCC(=O)N2CCCC2)n1	i	i	i	i	-5.42*	i	i	i	i
CCCc1c(C(=O)N/N=C/c2cccnc2)nnn1-c1nonc1N	i	i	i	i	i	nt	nt	nt	nt
O=C(c1ccc(Cn2c(=S)[nH]c3ccccc3c2=O)cc1)N1CCN(c2ccccn2)CC1	i	i	i	i	-8.03*	84.1%*	i	i	i
O=C(CCC1CCCC1)NCCCN1CCOCC1	i	i	i	i	-6.94*	i	i	i	i
O=C(NCc1ccc2c(c1)OCO2)c1ccc(NS(=O)(=O)c2ccc3c(c2)OCCO3)cc1	i	i	i	i	-6.9*	i	i	i	i
Cc1ccc2c(c1)CCCN2S(=O)(=O)c1cccc(C(=O)Nc2ccccc2C(=O)O)c1	i	i	i	i	-6.67*	66.9%*	i	i	i
O=C1CCSc2ccc(Cl)cc2N1Cc1ccccc1	i	i	i	i	-4.56*	75.1%*	i	i	i

Compound activity deposited in PubChem BioAssay by Johns Hopkins Ion Channel Center.
